Activity calls are given as the source filed them. The calls are words filed in the database; no cut-off is given here.
How the values were obtained:
HCT-116 [1] = assay: Antiproliferative activity against human HCT116 cells at 8 uM after 72 hrs by MTT assay; assay type: functional, cell-based
Outline: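 HCT-116 cells pretreated with or without GSH (10 mM) for 1 h, washed, then treated for 72 h. Viability measured by MTT and inhibitory rates calculated. Mean ± SD of three independent experiments.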

HCT-116 [2] = assay: Antiinvasive activity in human HCT116 cells assessed as inhibition of TGF-beta1-induced cell invasion at 50 nM after 48 hrs by crystal violet staining-based assay; assay type: functional
Outline: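 Transwell invasion. HCT-116 cells (2.5 × 10^5/well) seeded on matrigel-coated chambers, with TGF-β1 (10 ng/mL) and test agents (2, 10, 50 nM) in the lower chamber for 48 h. Invaded cells stained with crystal violet and counted. Three independent experiments.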

HCT-116 [3] = assay: Inhibition of TGF-beta1-induced decrease in expression levels of E-cadherin protein in human HCT116 cells at 50 nM after 48 hrs by Western blot analysis; assay type: functional, cell-based
Outline: (§1)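 HCT-116 cells treated with or without TGF-β1 (10 ng/mL) for 48 h, with or without test agent. Lysates (20 μg/lane) run on 7.5% SDS-PAGE and transferred to PVDF. Probed for p-Akt (Ser473), Akt, p-GSK-3β (S9), GSK-3β, E-cadherin, MMP-9 and β-actin, detected by ECL. Densitometry relative to β-actin or total protein. Three independent experiments.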

[4] = target: RAC-alpha serine/threonine-protein kinase (Homo sapiens) (UniProt P31749); assay: Inhibition of TGF-beta1-induced AKT phosphorylation in human HCT116 cells at 50 nM after 48 hrs by Western blot analysis; assay type: cell-based; outline: as §1
HCT-116 [5] = assay: Cytotoxicity against human HCT116 cells assessed as reduction in cell viability at 50 nM after 72 hrs by MTT assay; assay type: cell-based; settings: hct-116, 72 h, 0.05 µM
Outline: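 HCT-116 cells exposed to TGF-β1 (10 ng/mL) alone or combined with test agent at 2, 10 or 50 nM for 24, 48 or 72 h. Viability read by MTT (formazan in DMSO, 570 nm).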

[6] = Stability of compound in intestinal fluid at pH 6.8 at 1 uM after 4 hrs by LC-MS/MS analysis
[7] = Stability of compound in human HCT116 cells at 1 uM after 4 hrs by LC-MS/MS analysis; assay type: ADME, cell-based; settings: hct-116, 4 h
HCT-116 [8] = assay: Induction of ROS accumulation in human HCT116 cells at 1 to 10 uM up to 3 hrs by DCFH-DA staining-based fluorescence spectrometric analysis; assay type: functional, cell-based
Outline: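 HCT-116 and CCD-841 cells treated in triplicate at 1, 5 and 10 μM for 1, 2 and 3 h. Intracellular ROS stained with DCFH-DA and fluorescence read on a microplate reader. Values expressed relative to DMSO control, from three separate experiments.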

Mus musculus [9] = assay: Acute toxicity in ICR mouse assessed as mortality at 50 mg/kg, ip administered for 14 days; assay type: organism-based; settings: in vivo, 336 h
[10] = Acute toxicity in ICR mouse assessed as survival rate at 50 mg/kg, ip administered for 14 days relative to control; assay type: organism-based; settings: in vivo
Mus musculus [11] = assay: Toxicity in BALB/c nude mouse assessed as reduction in body weight at 2.5 to 5 mg/kg, ip administered for 21 consecutive days; assay type: organism-based; settings: in vivo
Outline: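 Male BALB/c nude mice (3−5 weeks) inoculated sc with 1 × 10^7 HCT-116 cells; at tumour volume about 75 mm3 randomized (n = 8 per group) and dosed ip daily at 2.5 or 5 mg/kg for 21 consecutive days. Body weights monitored; liver, kidney, lung and heart inspected for size and morphology at sacrifice.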

HCT-116 [12] = assay: Inhibition of IL-1beta-mediated adhesion of human rhodamine 123-labeled HCT116 cells to HUVEC after 1 hr by fluoresence assay; assay type: functional, cell-based
Outline: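 HUVEC monolayers pretreated with or without IL-1β (1 ng/mL) for 4 h, then washed. Rhodamine 123-labeled HCT-116 cells added with vehicle or test agent (2, 10, 50 nM) at 37 °C for 1 h. Non-adherent cells washed off; percent adhered cells determined by fluorescence microscopy. Three separate experiments.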

HCT-116 [13] = assay: Inhibition of TGF-beta1-induced increase in expression levels of snail protein in human HCT116 cells after 48 hrs by Western blot analysis; assay type: functional, cell-based
Outline: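 HCT-116 cells (1 × 10^6/well, plated overnight) were exposed to TGF-β1 (10 ng/mL) for 48 h, with or without test compound; vehicle was 0.1% DMSO. Lysates (20 μg/lane) were run on 7.5% SDS-PAGE and blotted to PVDF, with primary antibody overnight at 4 °C and HRP/ECL detection. Band densities were normalised to β-actin across three independent experiments.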

[14] = target: T1, Catenin beta-1 (Homo sapiens) (UniProt P35222); assay: Inhibition of TGF-beta1-regulated decrease in cytoplasmic beta-catenin in human HCT116 cells at 2 to 50 nM after 48 hrs by Western blot analysis; assay type: cell-based
T1 sequence (whole entry): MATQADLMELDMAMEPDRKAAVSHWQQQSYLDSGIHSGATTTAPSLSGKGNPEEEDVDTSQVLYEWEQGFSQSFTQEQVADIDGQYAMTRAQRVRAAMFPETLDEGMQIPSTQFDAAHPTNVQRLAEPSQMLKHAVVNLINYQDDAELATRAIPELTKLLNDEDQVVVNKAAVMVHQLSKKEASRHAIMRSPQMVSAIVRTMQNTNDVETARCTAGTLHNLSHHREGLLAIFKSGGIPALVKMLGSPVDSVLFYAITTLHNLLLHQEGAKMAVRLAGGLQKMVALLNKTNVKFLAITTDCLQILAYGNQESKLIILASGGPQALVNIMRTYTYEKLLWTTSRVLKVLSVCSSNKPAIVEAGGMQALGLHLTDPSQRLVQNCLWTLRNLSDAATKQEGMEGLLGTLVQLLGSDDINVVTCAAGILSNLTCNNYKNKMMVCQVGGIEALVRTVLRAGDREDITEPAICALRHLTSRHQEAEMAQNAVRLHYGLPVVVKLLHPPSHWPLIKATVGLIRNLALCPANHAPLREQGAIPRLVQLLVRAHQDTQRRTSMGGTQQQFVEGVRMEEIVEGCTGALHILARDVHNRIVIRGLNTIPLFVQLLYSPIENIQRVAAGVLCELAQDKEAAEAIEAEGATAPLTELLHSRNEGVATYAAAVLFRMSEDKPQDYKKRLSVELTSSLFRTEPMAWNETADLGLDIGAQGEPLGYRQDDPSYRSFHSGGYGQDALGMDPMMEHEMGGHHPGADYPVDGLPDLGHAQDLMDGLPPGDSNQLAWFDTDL
Outline: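 Cytoplasmic and nuclear β-catenin were measured by Western blot in HCT-116 cells given TGF-β1 (10 ng/mL) for 48 h, with or without compound, against 0.1% DMSO vehicle. Lysates (20 μg/lane) were run on 7.5% gels and transferred to PVDF, with Lamin A among the antibodies used. Blots were read by ECL and densitometry, n = 3 independent experiments.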

[15] = Thiol reactivity in DMSO assessed as methyl 2-(3-chloro-2-oxo-1-(3-(3,5,6-trimethylpyrazin-2-yl)acryloyl)piperidin-4-ylthio)acetate formation at 5 mg up to 8 hrs in presence of methyl thioglycolate by 1H NMR analysis

RAC-alpha serine/threonine-protein kinase (Homo sapiens), sequence (P31749 whole entry): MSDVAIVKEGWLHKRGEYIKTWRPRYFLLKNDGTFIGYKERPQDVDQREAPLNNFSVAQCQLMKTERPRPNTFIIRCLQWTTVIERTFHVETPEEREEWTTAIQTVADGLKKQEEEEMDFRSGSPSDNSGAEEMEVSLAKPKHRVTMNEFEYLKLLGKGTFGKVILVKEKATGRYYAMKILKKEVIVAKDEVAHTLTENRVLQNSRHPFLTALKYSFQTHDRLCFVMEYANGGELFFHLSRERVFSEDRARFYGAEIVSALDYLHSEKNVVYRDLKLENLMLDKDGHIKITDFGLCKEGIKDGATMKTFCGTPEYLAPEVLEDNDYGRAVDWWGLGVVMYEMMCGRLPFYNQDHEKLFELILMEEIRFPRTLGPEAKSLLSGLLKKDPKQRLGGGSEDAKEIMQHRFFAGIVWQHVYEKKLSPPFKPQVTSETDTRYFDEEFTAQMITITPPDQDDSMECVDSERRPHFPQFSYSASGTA

Row | Compound | Activity (HCT-116 [1]) | Activity (HCT-116 [2]) | inhibition (HCT-116 [3]) | inhibition [4] | Activity (HCT-116 [5]) | Stability [6] | Stability [7] | Activity (HCT-116 [8]) | Activity (Mus musculus [9]) | survival at 336 h [10] | Activity (Mus musculus [11]) | inhibition (HCT-116 [12]) | inhibition (HCT-116 [13]) | inhibition [14] | Drug metabolism [15]
1 | COc1cc(/C=C/C(=O)N2CCC=CC2=O)cc(OC)c1OC [PIPLARTINE] | Active | Active | Active | Active |  |  |  |  |  |  |  |  |  |  | 
2 | Cc1nc(C)c(/C=C/C(=O)N2CCC=C(Cl)C2=O)nc1C |  |  |  |  | Toxic | Stable | Stable | Active | Non-Toxic | 100% | Non-Toxic | Dose-dependent effect | Dose-dependent effect | Active | Metabolite detected
